From PMC4254804 (Nature communications, 2014)

Biological target: TopBP1 (Homo sapiens, UniProt Q92547)
Format: biochemical
Summary of the method: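 E. coli BL21-expressed (0.1 mM IPTG) TopBP1-BRCT7/8, GST cleaved off with PreScission, 2 μg preincubated with compound in NETN-A (50 mM NaCl, 1 mM EDTA, 20 mM Tris, 0.5% NP-40), 3 h, 4°C, rotating. Then 2 μg biotin-pS1159 peptide (non-phospho peptide control; streptavidin-Sepharose) or GST-p53-DBD (GST control; glutathione-Sepharose) added, 3 h, 4°C. Six NETN-B washes; SDS-PAGE, anti-TopBP1 immunoblot.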

Chain of TopBP1 (Q92547 1264-1493 limits assumed): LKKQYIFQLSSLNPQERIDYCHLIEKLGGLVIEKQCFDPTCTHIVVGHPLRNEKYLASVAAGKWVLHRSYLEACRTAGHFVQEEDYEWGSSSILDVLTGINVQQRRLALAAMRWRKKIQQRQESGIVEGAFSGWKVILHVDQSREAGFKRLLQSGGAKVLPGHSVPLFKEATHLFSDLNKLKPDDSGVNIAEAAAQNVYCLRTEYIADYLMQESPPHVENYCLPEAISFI

## O=C(O)CN(CC(=O)O)Cc1cc2c(cc1O)Oc1cc(O)c(CN(CC(=O)O)CC(=O)O)cc1C21OC(=O)c2ccccc21 [calcein]
  Pulldown competition with purified proteins: biotin-pS1159 peptide streptavidin: submicromolar
